Test results reported in ChEMBL document CHEMBL1147783, “Synthesis and biological activity of novel 4-phenyl-1,8-naphthyridin-2(1H)-on-3-yl ureas: potent acyl-CoA:cholesterol acyltransferase inhibitor with improved aqueous solubility” (Bioorg Med Chem Lett, 2006).

Legend:
[1] = target: T1, Sterol O-acyltransferase 1 (Rattus norvegicus, UniProt O70536); assay: Inhibitory activity against ACAT in rat macrophages
T1 sequence (O70536 whole entry): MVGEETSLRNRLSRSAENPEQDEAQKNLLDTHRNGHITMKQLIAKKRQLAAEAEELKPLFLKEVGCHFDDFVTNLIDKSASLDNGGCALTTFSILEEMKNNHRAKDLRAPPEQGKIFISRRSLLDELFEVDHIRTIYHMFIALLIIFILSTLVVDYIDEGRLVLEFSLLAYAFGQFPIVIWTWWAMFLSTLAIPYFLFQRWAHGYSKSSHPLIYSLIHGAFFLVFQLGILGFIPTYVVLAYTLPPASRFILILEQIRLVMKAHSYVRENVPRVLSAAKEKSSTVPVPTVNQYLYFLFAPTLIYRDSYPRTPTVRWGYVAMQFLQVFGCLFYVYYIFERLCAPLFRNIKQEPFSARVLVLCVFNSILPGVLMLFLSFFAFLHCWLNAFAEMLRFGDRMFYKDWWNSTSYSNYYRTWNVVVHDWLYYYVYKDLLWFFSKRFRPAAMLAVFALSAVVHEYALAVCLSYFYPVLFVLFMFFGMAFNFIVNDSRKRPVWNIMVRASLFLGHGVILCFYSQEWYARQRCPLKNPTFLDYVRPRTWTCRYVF

[2] = Solubility in phosphate buffer at pH 7.4; type: physicochemical
Summary of the method: (§1)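 Solubility was measured at rt in phosphate buffer (5.53% aq citric acid/1.75% aq Na₂HPO₄) adjusted to pH 2.5, 5.5 or 7.4. Dissolved compound was quantified by HPLC.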

[3] = Solubility in phosphate buffer at pH 5.5; type: physicochemical; summary of the method: as §1
[4] = Solubility in phosphate buffer at pH 2.5; type: physicochemical; summary of the method: as §1
[5] = Cmax in mice administered with 30 mg/kg po; type: ADME, organism-based; parameters: dose 30 mg/kg, route oral; conditions: mouse, in vivo
[6] = Cmax in rabbit administered with 1.0 mg/kg/day for 21 days; type: ADME, organism-based, Oryctolagus cuniculus; parameters: dose 1 mg/kg/day; conditions: in vivo
Summary of the method: (§2)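 Rabbits were dosed orally at 1.0 mg/kg/day for 21 days. Blood drug levels gave Cmax and AUC over 0–24 h. Serum total cholesterol was measured under the same regimen and expressed relative to control animals.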

Oryctolagus cuniculus = assay: Decrease in serum total cholesterol in rabbit administered with 1.0 mg/kg/day for 21 days compared to control; type: ADME, organism-based; parameters: scale not given: the % may be the effect or the level left; conditions: in vivo, 504 h; summary of the method: as §2
[7] = AUC in rabbit administered with 1.0 mg/kg/day for 21 days; type: ADME, organism-based, Oryctolagus cuniculus; conditions: plasma; summary of the method: as §2

Row | SMILES | IC50 [1] [nM] | solubility [2] [µg/mL] | solubility [3] [µg/mL] | solubility [4] [µg/mL] | Cmax [5] [ng/mL] | Cmax [6] [ng/mL] | Activity (Oryctolagus cuniculus) [%] | AUC at 504 h [7] [ng·h/mL]
1 | CCCCn1c(=O)c(NC(=O)Nc2c(C(C)C)cccc2C(C)C)c(-c2cccc(OC)c2)c2cccnc21 | 11 | < 1 | < 1 | < 1 | – | – | – | –
2 | CCCCn1c(=O)c(NC(=O)Nc2c(C(C)C)cc(N)cc2C(C)C)c(-c2cccc(OCCCN3CCCC3)c2)c2cccnc21.Cl.Cl | 427 | 130 | 200 | > 1000 | – | – | – | –
3 | CCCCn1c(=O)c(NC(=O)Nc2c(C(C)C)cc(CN(CC)CC)cc2C(C)C)c(-c2cccc(OC)c2)c2cccnc21.Cl | 680 | 62 | 1000 | > 1000 | – | – | – | –
4 | CCCCn1c(=O)c(NC(=O)Nc2c(C(C)C)cc(N)cc2C(C)C)c(-c2cccc(OCCCN3CCCCC3)c2)c2cccnc21.Cl.Cl | 540 | 200 | 180 | > 1000 | – | – | – | –
5 | CCCCn1c(=O)c(NC(=O)Nc2c(C(C)C)ccc(N)c2C(C)C)c(-c2cccc(OC)c2)c2cccnc21.Cl | 14 | 1 | 1 | 700 | – | – | – | –
6 | CCCCn1c(=O)c(NC(=O)Nc2c(C(C)C)ccnc2C(C)C)c(-c2cccc(OC)c2)c2cccnc21.Cl | 5.4 | 5 | 19 | > 1000 | – | – | – | –
7 | CCCCn1c(=O)c(NC(=O)Nc2c(C(C)C)cc(CN)cc2C(C)C)c(-c2cccc(OC)c2)c2cccnc21.Cl | 382 | 36 | 23 | 220 | – | – | – | –

Further lines, results first:

Row | IC50 [1] [nM] | solubility [2] [µg/mL] | solubility [3] [µg/mL] | solubility [4] [µg/mL] | Cmax [5] [ng/mL] | Cmax [6] [ng/mL] | Activity (Oryctolagus cuniculus) [%] | AUC at 504 h [7] [ng·h/mL] | SMILES
8 | 452 | 640 | 690 | > 1000 | – | – | – | – | CCCCn1c(=O)c(NC(=O)Nc2c(C(C)C)cc(N)cc2C(C)C)c(-c2cccc(OCCCN(CC)CC)c2)c2cccnc21.Cl.Cl
9 | 43 | 17 | 19 | > 1000 | – | – | – | – | CCCCn1c(=O)c(NC(=O)Nc2c(C(C)C)ccc(N)c2C(C)C)c(-c2cccc(OCCCO)c2)c2cccnc21.Cl
10 | > 1000 | 30 | 32 | > 1000 | – | – | – | – | CCCCn1c(=O)c(NC(=O)Nc2c(C(C)C)cc(N)cc2C(C)C)c(-c2cccc(OCCO)c2)c2cccnc21.Cl
11 | 61 | 5 | 7 | 680 | – | – | – | – | CCCCn1c(=O)c(NC(=O)Nc2c(C(C)C)cc(N)cc2C(C)C)c(-c2cccc(OCCCCO)c2)c2cccnc21.Cl
12 | 21 | 10 | 14 | > 1000 | 21300 | 16 | 53 | 39.8 | CCCCn1c(=O)c(NC(=O)Nc2c(C(C)C)cc(N)cc2C(C)C)c(-c2cccc(OCCCO)c2)c2cccnc21.Cl
13 | 8.3 | < 1 | 1 | 22 | – | – | – | – | CCCCn1c(=O)c(NC(=O)Nc2c(C(C)C)cc(N)cc2C(C)C)c(-c2cccc(OC)c2)c2cccnc21.Cl
